Reference: ChEMBL document CHEMBL1148277, “Synthesis and pharmacological evaluation of 3-(3,4-dichlorophenyl)-1-indanamine derivatives as nonselective ligands for biogenic amine transporters” (J Med Chem, 2004)

Key:
[1] = molecular target: T1, Sodium-dependent serotonin transporter (Rattus norvegicus, UniProt P31652); assay: (§1) Displacement of [125I]RTI-55 from serotonin transporter of frozen rat caudate membranes; assay type: cell membranes, Membrane
How it was run: (§2)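 Rat caudate membranes as stated in the lines. For NET binding, 5 mM KCl and 300 mM NaCl were added. Radioligand was in protease inhibitors (chymostatin, leupeptin, EDTA, EGTA). Ended by filtration over PEI-presoaked GF/B filters; Ki derived.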

[2] = molecular target: T2, Sodium-dependent dopamine transporter (Rattus norvegicus, UniProt P23977); assay: Reuptake inhibitory activity against dopamine DA transporter
T2 sequence (P23977 whole entry): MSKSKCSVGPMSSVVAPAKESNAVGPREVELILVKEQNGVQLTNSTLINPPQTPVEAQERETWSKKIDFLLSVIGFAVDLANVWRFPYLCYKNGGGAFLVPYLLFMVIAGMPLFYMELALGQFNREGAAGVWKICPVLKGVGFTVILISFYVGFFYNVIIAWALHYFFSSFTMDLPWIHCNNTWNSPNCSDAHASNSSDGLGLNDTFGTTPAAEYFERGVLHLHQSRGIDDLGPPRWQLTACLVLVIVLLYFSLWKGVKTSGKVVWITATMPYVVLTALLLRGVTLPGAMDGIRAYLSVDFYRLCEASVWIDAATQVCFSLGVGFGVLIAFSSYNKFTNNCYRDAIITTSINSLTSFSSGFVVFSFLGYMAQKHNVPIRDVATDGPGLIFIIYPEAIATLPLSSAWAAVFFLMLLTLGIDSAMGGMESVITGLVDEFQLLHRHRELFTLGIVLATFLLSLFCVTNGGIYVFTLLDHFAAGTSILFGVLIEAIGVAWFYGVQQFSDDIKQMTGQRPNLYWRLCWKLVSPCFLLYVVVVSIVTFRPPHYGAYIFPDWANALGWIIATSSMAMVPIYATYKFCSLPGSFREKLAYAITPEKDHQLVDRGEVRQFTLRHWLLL

[3] = molecular target: T3, Norepinephrine transporter (Rattus norvegicus, UniProt Q9WTR4); assay: Displacement of from norepinephrine transporter of frozen rat caudate membranes; assay type: cell membranes, Membrane; how it was run: as §2
T3 sequence (Q9WTR4 whole entry): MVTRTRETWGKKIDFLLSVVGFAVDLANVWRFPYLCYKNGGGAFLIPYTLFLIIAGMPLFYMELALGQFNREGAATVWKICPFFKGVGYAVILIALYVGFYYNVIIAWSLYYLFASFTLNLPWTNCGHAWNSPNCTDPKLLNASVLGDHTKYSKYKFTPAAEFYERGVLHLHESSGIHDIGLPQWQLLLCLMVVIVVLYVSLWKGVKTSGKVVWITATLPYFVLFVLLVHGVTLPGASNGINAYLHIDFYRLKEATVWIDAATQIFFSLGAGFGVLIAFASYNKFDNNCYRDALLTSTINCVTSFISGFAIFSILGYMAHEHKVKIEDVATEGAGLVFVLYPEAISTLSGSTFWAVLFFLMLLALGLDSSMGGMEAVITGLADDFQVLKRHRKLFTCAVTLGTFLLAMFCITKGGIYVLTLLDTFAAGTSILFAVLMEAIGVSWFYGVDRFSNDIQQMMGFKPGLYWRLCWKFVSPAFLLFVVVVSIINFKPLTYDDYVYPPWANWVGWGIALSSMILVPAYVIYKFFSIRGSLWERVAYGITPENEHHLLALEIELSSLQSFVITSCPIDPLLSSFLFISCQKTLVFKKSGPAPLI

[4] = molecular target: T3, Norepinephrine transporter; assay: Reuptake inhibitory activity against NE transporter; assay type: functional
[5] = molecular target: T1, Sodium-dependent serotonin transporter; assay: Reuptake inhibitory activity against Serotonin transporter
How it was run: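 [³H]5-HT uptake in crude synaptosomes from rat whole brain minus caudate, in Krebs phosphate buffer pH 7.4 with 1 mg/mL ascorbic acid and 50 μM pargyline. Stopped after 30 min by Tris-HCl/NaCl wash buffer and rapid GF/B filtration. Run twice, each in triplicate.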

[6] = molecular target: T2, Sodium-dependent dopamine transporter; assay: Binding affinity for DA transporter using [125I]RTI-55 in frozen rat caudate membranes; assay type: cell membranes; how it was run: as §2
[7] = molecular target: T1, Sodium-dependent serotonin transporter; assay: as §1; assay type: cell membranes, Membrane; remark: listed apart in the source
How it was run: as §2, with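 “lines. Incubated 18–24 h at 4 °C to equilibrium with radioligand and test drug in 55.2 mM sodium phosphate buffer, pH 7.4, with 1 mg/mL BSA.” for “lines.”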

T1 sequence (P31652 whole entry): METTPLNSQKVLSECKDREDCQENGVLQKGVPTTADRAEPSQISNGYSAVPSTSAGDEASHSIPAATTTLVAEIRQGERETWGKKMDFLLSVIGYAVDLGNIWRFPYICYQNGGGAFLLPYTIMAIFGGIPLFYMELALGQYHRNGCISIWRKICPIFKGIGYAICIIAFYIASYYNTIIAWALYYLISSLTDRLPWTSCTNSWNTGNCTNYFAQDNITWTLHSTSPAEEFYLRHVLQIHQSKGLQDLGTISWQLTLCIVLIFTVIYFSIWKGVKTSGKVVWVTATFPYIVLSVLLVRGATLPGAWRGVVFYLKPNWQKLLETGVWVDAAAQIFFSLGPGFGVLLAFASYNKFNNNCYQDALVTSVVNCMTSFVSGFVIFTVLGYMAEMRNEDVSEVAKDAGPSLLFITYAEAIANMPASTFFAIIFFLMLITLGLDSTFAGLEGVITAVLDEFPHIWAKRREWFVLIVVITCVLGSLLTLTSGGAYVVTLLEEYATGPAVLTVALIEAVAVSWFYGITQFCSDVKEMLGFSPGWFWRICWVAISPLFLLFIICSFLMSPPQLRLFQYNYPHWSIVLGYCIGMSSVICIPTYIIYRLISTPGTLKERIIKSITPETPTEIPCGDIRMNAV

Compound | Ki [1] [nM] | Ki [2] [nM] | Ki [3] [nM] | Ki [4] [nM] | Ki [5] [nM] | Ki [6] [nM] | Ki [7] [nM]
CN[C@@H]1C[C@@H](c2ccc(Cl)c(Cl)c2)c2ccc(OC)cc21 | 0.7 | 12 | 7 | 34 | 19 | 9 | 
CCN(CC)C1CC(c2ccc(Cl)c(Cl)c2)c2ccc(OC)cc21 (cis isomer) | 26 |  | > 4700 |  |  | 1310 | 
CCN(CC)C1CC(c2ccc(Cl)c(Cl)c2)c2ccc(O)cc21 (trans isomer) | 0.7 |  | 1330 |  |  | 40 | 
CCN(CC)C1CC(c2ccc(Cl)c(Cl)c2)c2ccc(OC)cc21 (trans isomer) | 1.3 |  | 1010 |  |  | 140 | 
CNC1CC(c2ccc(Cl)c(Cl)c2)c2ccc(OC)cc21 (trans isomer) | 1.1 |  | 15 |  |  | 12 | 
CN[C@H]1C[C@H](c2ccc(Cl)c(Cl)c2)c2ccc(OC)cc21 |  | 600 | 820 | 650 | 109 | 600 | 51
CNC1CC(c2ccc(Cl)c(Cl)c2)c2ccc(O)cc21 (trans isomer) | 3 |  | 24 |  |  | 11 | 
CNC1CC(c2ccc(Cl)c(Cl)c2)c2ccc(OC)cc21 (cis isomer) |  |  | 170 |  |  | 96 | 0.3
